LANA-H2A inh – blockers of LANA interaction with H2A/H2B – biochemical, FP readout, HTS, primary screen; Protein LANA1 (Human herpesvirus 8 type P (isolate GK18)), Q9QR71; cell-free LANA-H2A/H2B peptide, fluorescence polarization; inhibition, % (test concentration not listed); 0.6% of 320,000 active; AID 2629, 2010; in the data active = inhibition mostly above about 10%, no sharp cut-off; inactive = mostly below about 6.7%
RanGTP-Impb inh – inhibitors of RanGTP-importin-beta interaction, primary screen, biochemical, FRET, CFP-Ran, YFP-importin-beta, homogeneous. Ran GTPase (GTP-bound) - importin-beta complex. cell-free CFP-Ran/YFP-importin-beta FRET ratio. inhibition, % (no concentration beside the values). 1.1% of 300,000 active. AID 2216, 2009;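 active = more than half of the replicate wells show a fall in the fluorescence ratio signal beyond about 16%, limit read from the data, passing the limit was not always enough; inconclusive = exactly half of the replicate wells pass the set limit; inactive = fewer than half of replicates pass the limit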;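 also: 0% = DMSO wells and 100% = Ran loaded with GDP instead of GTP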
Runt-SMMHC FRET – inhibitors of RUNX1 Runt–CBFb-SMMHC binding, primary screen, biochemical, FRET, Cerulean-Runt, Venus-CBFb-SMMHC, uHTS; inhibition, % at 20 µM; Cerulean-Runt/Venus-CBFb-SMMHC FRET ratio 530/480, 1 h; 0.74% of 220,000 active; Runt-related transcription factor 1 (Homo sapiens) + Core-binding factor subunit beta …;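 active = mean inhibition across duplicate retests at 20 µM reaching about 50%, limit read from the data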;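 also: 0% = DMSO wells and 100% = wells with excess untagged CBFb-SMMHC; inhibitors lower the FRET ratio by blocking Runt binding to CBFb-SMMHC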
MEX-5 binding – MEX-5 zinc finger RNA-binding disruptors – biochemical, C. elegans, fluorescence polarization, MLPCN library, primary screen. 0.38% of 300,000 active. AID 1832, 2009. MEX-5/FITC-TCR2 RNA binding; active compounds read low. activity score (negative = inhibition of binding), % at 10 µM. Zinc finger protein mex-5 (Caenorhabditis elegans), Q9XUB2;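 active = inhibition past about -25% in most replicates, and total fluorescence under double the plate's negative control median, limit read from the data; inconclusive = replicates evenly split on the limit, or fluorescence at least double controls; inactive = too little inhibition in most replicates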;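 also: 0% = DMSO and -100% = 5 µM competing unlabeled TCR2 RNA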
Target sequence (Q9XUB2 whole entry, looked up): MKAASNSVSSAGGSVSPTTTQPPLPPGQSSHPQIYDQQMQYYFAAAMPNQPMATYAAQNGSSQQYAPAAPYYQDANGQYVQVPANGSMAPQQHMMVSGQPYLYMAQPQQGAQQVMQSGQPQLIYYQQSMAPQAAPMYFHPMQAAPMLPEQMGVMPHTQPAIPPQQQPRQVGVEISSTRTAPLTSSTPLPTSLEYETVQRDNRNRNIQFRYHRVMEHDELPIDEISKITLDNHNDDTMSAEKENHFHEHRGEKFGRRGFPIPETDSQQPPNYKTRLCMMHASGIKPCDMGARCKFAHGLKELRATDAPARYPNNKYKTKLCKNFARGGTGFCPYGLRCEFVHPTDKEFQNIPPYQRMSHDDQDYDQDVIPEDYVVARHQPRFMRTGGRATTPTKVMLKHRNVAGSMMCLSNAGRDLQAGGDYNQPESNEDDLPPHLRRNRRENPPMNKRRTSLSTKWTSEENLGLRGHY
EBV gp42 block – Epstein-Barr virus gp42 inhibitors, primary screen, biochemical, uHTS, fluorescence polarization. Glycoprotein 42 (Epstein-Barr virus (strain AG876)), Q1HVG2. Fluorescence polarization binding assay, mP read-out. inhibition, % (tested at 21.74 µM). 0.42% of 220,000 active. AID 1085, 2008; in the data active = inhibition above about 50%
Target sequence (Q1HVG2 whole entry, looked up): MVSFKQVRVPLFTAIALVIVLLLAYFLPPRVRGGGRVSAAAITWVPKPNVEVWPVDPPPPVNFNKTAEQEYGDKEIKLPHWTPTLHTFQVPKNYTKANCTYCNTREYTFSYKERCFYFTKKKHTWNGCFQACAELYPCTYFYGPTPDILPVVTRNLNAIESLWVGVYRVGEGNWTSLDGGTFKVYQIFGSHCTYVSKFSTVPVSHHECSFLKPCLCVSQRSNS
Runt-CBFb FRET – inhibitors of RUNX1 Runt–CBFb binding, primary screen, biochemical, FRET, Cerulean-Runt, Venus-CBFb, uHTS; Runt-related transcription factor 1 (Homo sapiens) + Core-binding factor subunit beta …; Cerulean-Runt/Venus-CBFb FRET ratio 530/480, 1 h; inhibition, % at 20 µM; 0.46% of 220,000 active; AID 1496, 2009;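 active = inhibition over about 50% at 20 µM in the single-dose screen, limit read from the data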;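 also: 0% = DMSO wells and 100% = excess unlabeled CBFb competitor control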
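Schedule: protein complex preformed 1 h, compound exposure 1 h, room temperature, dark; test system: Cerulean-labeled Runt domain protein; amount: 100 nM per protein; buffer or medium: Tris 50 mM pH 7.5, KCl, K2SO4, 0.01% BSA; read-out: loss of energy transfer signal; detection: FRET fluorescence; controls: 5 µM unlabeled CBFb as full-inhibition high control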
YIC counter – YIC intramolecular FRET probe signal interference, dose response, counter-screen for RanGTP-importin-beta inhibitor project, biochemical, fluorescence FRET; shares compounds with RanGTP-Impb inh; Purified YIC probe, intramolecular FRET ratio YFP/CFP; IC50, µM; 40% of 1,000 active;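 active = fitted half-maximal inhibitory concentration no more than tenfold above the top dose tested; inconclusive = flat fit with 30 to 70% activity, or poor fit; inactive = half-maximal concentration beyond tenfold above the top dose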
Numbers without * were called inactive; i = inactive; ? = inconclusive; · = not tested or not shown. The list is not random: actives were taken first. Their share in the collection is about 2.4%.

SMILES	LANA-H2A inh	RanGTP-Impb inh	Runt-SMMHC FRET	MEX-5 binding	EBV gp42 block	Runt-CBFb FRET	YIC counter
CSc1ccc(/C=C(/Sc2nnc(-c3ccccc3)o2)C(=O)O)cc1	1.2	25.0*	-5.8	0.7	-20.4	-1.1	41*
CCn1c(CSc2nc3ccccc3[nH]2)nc2cc(C(=O)O)ccc21	3.2	2.4	11.7	·	19.0	15.5	·
CC(c1nc2ccccc2n1Cc1ccccc1)N1CCCCC1 (configuration not stated)	-5.8	25.9*	·	0.2	·	·	>50
CC1(C)CC(=O)C=C(Nc2ccc(S(N)(=O)=O)cc2)C1	-5.0	22.2*	1.4	-1.2	-6.5	0.4	>50
Cc1cc(C(=O)COC(=O)c2nc3nccc(C)n3n2)c(C)n1CC1CCCO1 (configuration not stated)	8.3	21.2*	-4.0	-3.6	-18.2	-0.4	>50
COc1ccc(NC(=O)/C(C#N)=C/c2cccnc2)c(OC)c1	5.5	1.1	·	-0.8	·	·	·
Cn1nnnc1SCC(=O)Nc1nn(-c2ccccc2)nc1C(N)=O	-4.1	17.5*	-2.9	-1.3	-6.5	1.4	>50
C=CCn1c(C)c(C(C)=O)c(N2CCN(C(c3ccccc3)c3ccccc3)CC2)nc1=S	1.7	29.8*	-1.4	2.6	-8.7	1.3	>50
CC(C)c1ccc(CN2CCC(Oc3ccc(C(=O)N4CCCC4)cc3)CC2)cc1	-3.6	21.1*	·	2.1	·	·	>50
Cc1ccc(S(=O)(=O)N2CCN(C(=O)CC(C)n3cncn3)CC2)cc1 (configuration not stated)	0.9	-2.2	·	-0.5	·	·	·
C/C(=N/OC(=O)c1ccccc1Br)c1ccc(C)cc1	3.8	1.8	·	0.9	·	·	·
O=C(CSc1nnc(-c2ccc(F)cc2)o1)Nc1ccc(S(=O)(=O)N2CCCC2)cc1	5.2	16.8*	1.2	-2.1	-4.7	-2.2	>50
CC(C)=CCN1CCN(Cc2cccn2-c2ccccn2)CC1CCO (configuration not stated)	1.4	-0.8	-4.5	-2.1	-4.0	0.7	·
CCOC(=O)c1c(N2C(=O)Nc3ccccc3N2O)sc2c1CCCC2	-1.5	20.3*	-0.6	1.7	-4.5	0.5	>50
COc1ccccc1C(CNC(=O)C(CCSC)NS(=O)(=O)c1ccccc1F)N1CCCC1 (configuration not stated)	1.9	0.8	·	0.4	·	·	·
Cc1cc(-n2ccnc2)n2c(nc3ccccc32)c1C#N	-6.7	2.8	47.5	13.6	-26.0	36.7	·
N#Cc1cc2c([nH]c1=S)CCCC2	3.2	3.0	-2.5	-1.2	-25.8	3.8	·
c1ccc(Nc2nc3ccccc3n3nnnc23)cc1	4.5	35.6*	44.5	1.2	42.3	21.6	24*
CC1=C(C(=O)OC(C)C)C(c2cccnc2)C2=C(CC(C)(C)CC2=O)N1 (configuration not stated)	0.1	18.7*	101.7*	1.9	-16.4	77.4*	23.2*
COc1cccc(N/C=C/C(=O)c2ccc(Cl)cc2)c1	i	3.3	-5.9	-0.6	-3.5	-6.3	·
CCC(c1nnnn1C1CCCC1)N1CCC(C(N)=O)CC1 (configuration not stated)	49.0*	16.2*	-0.5	-2.4	5.6	1.1	>50
CC1(C)CC(=O)CC(=Nc2ccc3[nH]c(=O)[nH]c3c2)C1	-3.8	28.5*	2.8	1.2	-20.8	0.1	>50
CCOC(=O)c1cc2c(=O)n3ccccc3nc2n(Cc2ccccc2Cl)c1=N	·	·	38.7	·	·	38.8	·
Cc1ccc(NC(=O)C2Cc3ccccc3CN2C(=O)c2ccco2)cc1S(=O)(=O)N(C)C (configuration not stated)	-15.8	0.4	·	-0.3	·	·	·
CC(C)(C)NC(=O)c1cc2c(ccc3ccccc32)oc1=O	4.4	6.3	·	4.2	·	·	·
SMILES	LANA-H2A inh	RanGTP-Impb inh	Runt-SMMHC FRET	MEX-5 binding	EBV gp42 block	Runt-CBFb FRET	YIC counter
COc1ccccc1C1CC(c2ccc(Cl)cc2)Nc2nc(N)nn21 (configuration not stated)	-0.2	18.2*	4.2	-1.2	-6.3	-0.7	>50
CC(C)C[C@H](NC(=O)C1CCN(S(=O)(=O)c2ccccc2)CC1)C(=O)NCc1cccnc1	-0.1	0.7	·	-2.1	·	·	·
Cc1ccc(-c2cc(=O)c3cc(Cl)ccc3[nH]2)cc1	-3.9	-0.6	-0.9	-3.8	-11.4	-0.6	·
O=C(Cc1ccccc1)Nc1ccccc1C(=O)NCC1CCCO1 (configuration not stated)	0.4	8.3	·	-0.7	·	·	·
CC(C)CCNC(=O)C(c1ccco1)N(Cc1ccccc1)C(=O)c1snc(C(N)=O)c1N (configuration not stated)	2.0	30.1*	5.6	2.3	14.2	-3.5	>50
COc1ccccc1C1C(C(N)=O)=C(C)Nc2ncnn21 (configuration not stated)	-1.1	23.2*	2.5	0.1	1.8	-0.4	>50
O=C(Nc1ccc(OC(F)(F)F)cc1)c1ccc2nc[nH]c2c1	-2.5	20.1*	·	-1.6	·	·	>50
COc1ccc(C(=O)/C=C/Nc2cccc(C)n2)cc1OC	0.1	20.2*	36.4	-3.8	-17.0	7.1	26*
CSc1ccc(C(=O)C2CCCN(C(=O)CCc3cnn(C)c3)C2)cc1 (configuration not stated)	-1.1	-5.0	·	-1.3	·	·	·
Cc1nn(C)c(Oc2ccc(Cl)cc2)c1C(=O)O	1.8	23.2*	4.3	3.5	-1.7	0.3	>50
COc1ccc(C(=O)NC(=S)Nc2ccc(CN3CCOCC3)cc2)cc1OC	-2.4	?	1.9	-0.1	-6.8	2.3	·
COc1ccc(Br)cc1/C=C/C(=O)NC(=S)Nc1ccc(CN2CCOCC2)cc1	-0.9	50.2*	·	-2.4	·	·	>50
Cc1ccc(OCC(=O)N2CCCCCC2)c(C)c1	2.6	17.1*	3.4	-0.5	-26.5	-1.3	>50
CC(C)(C)Nc1nc(SCC(=O)Nc2ccccc2)nc(N2CCOCC2)n1	-1.1	21.5*	3.2	-10.0	-7.7	-2.8	>50

From PubChem BioAssay
